Experimental data published in ChEMBL document CHEMBL1148164, “Cytotoxicity of artemisinin-related endoperoxides to Ehrlich ascites tumor cells” (J Nat Prod, 1993).

Legend:
[1] = Cytotoxicity against mouse EAC after 3 days by MTT assay; assay type: functional, cell-based; conditions: Ehrlich, 72 h
How it was run: (§1)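 Exponentially growing EAT cells (>95% trypan-blue viable; RPMI 1640, 10% heat-inactivated FCS) at 400 cells/well were exposed to compounds for 2 h at 37°, 5% CO2 (final DMSO 0.25%). Cells were washed 3×, then grown 3 days. MTT (5 mg/ml in PBS) was added for 3 h 45 min, formazan was dissolved in DMSO, and A520 was read. Survival is relative to untreated, medium-blank corrected. Three separate experiments.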

[2] = Cell cycle arrest in mouse EAC assessed as accumulation at S phase by FACS analysis; assay type: functional, cell-based; parameters: concentration or dose not given beside the values; conditions: Ehrlich
[3] = Cytotoxicity against mouse EAC at >50 uM after 3 days by MTT assay; assay type: functional, Ehrlich
How it was run: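 EAT cells grown in suspension in RPMI 1640 with 10% heat-inactivated FCS, streptomycin and penicillin, 37°, 5% CO2; exponential cells, viability >95%. 400 cells/well exposed 2 h at 37° (final DMSO 0.25%), washed 3×, regrown 3 days. MTT 3 h 45 min, formazan in DMSO, A520; survival versus untreated controls. Triplicate separate experiments, mean ± SD.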

[4] = Cytotoxicity against mouse EAC at >175 uM after 3 days by MTT assay; assay type: functional, Ehrlich; how it was run: as §1
[5] = Cytotoxicity against mouse EAC at >125 uM after 3 days by MTT assay; assay type: functional, Ehrlich; how it was run: as §1
[6] = Cytotoxicity against mouse EAC at >500 uM after 3 days by MTT assay; assay type: functional, Ehrlich; how it was run: as §1

SMILES | IC50 [1] [µM] | IC80 [1] [µM] | Activity [2] [%] | Activity [3] [%] | Activity [4] [%] | Activity [5] [%] | Activity [6] [%]
C[C@H]1[C@H](OC(=O)CCC(=O)O)O[C@@H]2O[C@@]3(C)CC[C@H]4[C@H](C)CC[C@@H]1[C@@]24OO3 [SODIUM ARESUNATE] | 19.9 | 53.6 | – | – | – | – | –
C[C@@H]1[C@H](OCc2ccc(C(=O)O)cc2)O[C@@H]2O[C@@]3(C)CC[C@@H]4[C@@H](C)CC[C@@H]1[C@]24OO3 [ARTELINIC ACID] | 16.1 | 103 | 63 | – | – | – | –
C=C1C(=O)O[C@@]23[C@H]1CC[C@@H](C)[C@@H]2CC[C@@]1(C)O[C@@H]31 [ARTEANNUIN B] | 47 | > 50 | – | 44.8 | – | – | –
COc1cccc2c1C(=O)c1c(O)c3c(c(O)c1C2=O)C[C@@](O)(C(=O)CO)C[C@@H]3O[C@H]1C[C@H](N)[C@H](O)[C@H](C)O1 [DOXORUBICIN] | 0.35 | 1 | – | – | – | – | –
C=C1C(=O)O[C@@H]2/C=C(\C)CC/C=C(/C)C[C@@H](OC(=O)/C(=C/CO)CO)[C@@H]12 [EUPATORIOPICRIN] | 5.7 | 13.4 | – | – | – | – | –
CC1=CO[C@@H]2O[C@]3(C)CC[C@H]4[C@H](C)CC[C@@H]1[C@@]24OO3 [ANHYDRODIHYDROARTEMISININ] | 29.2 | 207 | – | – | – | – | –
C=C1[C@@H](OO)O[C@@H]2O[C@]3(C)CC[C@H]4[C@H](C)CC[C@@H]1[C@@]24OO3 [HYDROPEROXYARTEMISITENE] | 37.8 | 59.2 | – | – | – | – | –
C[C@H]1[C@H](O[C@@H]2O[C@@H]3O[C@@]4(C)CC[C@H]5[C@H](C)CC[C@@H]([C@H]2C)[C@@]35OO4)O[C@@H]2O[C@@]3(C)CC[C@H]4[C@H](C)CC[C@@H]1[C@@]24OO3 | 1.4 | 2.4 | – | – | – | – | –
C=C(C(=O)O)[C@@H]1CC[C@@H](C)[C@@H]2CCC(C)=C[C@@H]21 [ARTEMISINIC ACID] | > 175 | > 175 | – | – | 100 | – | –
C[C@@H]1CC[C@H]2[C@@H](C)C(=O)O[C@@H]3O[C@@]4(C)CC[C@@H]1[C@]32OO4 [ARTEMISININ] | 29.8 | 346 | 63 | – | – | – | –
C=C1[C@@H](OOCC)O[C@@H]2O[C@]3(C)CC[C@H]4[C@H](C)CC[C@@H]1[C@@]24OO3 [ETHYLPEROXYARTEMISITENE] | 11.5 | 38.3 | – | – | – | – | –
CC(=O)[C@@H]1CC[C@@H](C)[C@@H]2CC[C@@]3(C)OO[C@@]12C(=O)O3 | > 175 | > 175 | – | – | 98.1 | – | –
C[C@@H]1CC[C@@H]2[C@]34OO[C@@](C)(CC[C@@H]13)O[C@H]4OC(=O)[C@@]2(C)O | > 125 | > 125 | – | – | – | 98.8 | –
CCO[C@H]1O[C@@H]2O[C@@]3(C)CC[C@H]4[C@H](C)CC[C@@H]([C@H]1C)[C@@]24OO3 [ARTEMOTIL] | 13.1 | 212 | 63 | – | – | – | –
CC(C)C12C=CC(C)(CC1)OO2 (stereo not drawn) [ASCARIDOLE] | > 500 | > 500 | – | – | – | – | 74.8
C[C@H]1[C@@H](OCc2ccc(C(=O)O)cc2)O[C@@H]2O[C@]3(C)CC[C@H]4[C@H](C)CC[C@@H]1[C@@]24OO3 [SODIUMARTELINATE] | 12.2 | 47.9 | 63 | – | – | – | –
CC(=O)[C@@H]1CC[C@@H](C)[C@@H]2CC[C@@]3(C)OO[C@@]12[C@H](OC=O)O3 | 91 | 156 | – | – | – | – | –
CO[C@H]1O[C@@H]2O[C@@]3(C)CC[C@H]4[C@H](C)CC[C@@H]([C@H]1C)[C@@]24OO3 [ARTEMETHER] | 14.3 | > 125 | 63 | – | – | 26.7 | –
C[C@H]1[C@@H](O)O[C@@H]2O[C@@]3(C)CC[C@H]4[C@H](C)CC[C@@H]1[C@@]24OO3 [ARTENIMOL] | 83.4 | 233 | – | – | – | – | –
C[C@@H]1CC[C@@H]2[C@]34OO[C@](C)(CC[C@@H]13)O[C@H]4OC(=O)[C@]2(C)O | 48.7 | 125 | – | – | – | – | –
C=C1C(=O)O[C@@H]2O[C@@]3(C)CC[C@H]4[C@H](C)CC[C@@H]1[C@@]24OO3 [ARTEMISITENE] | 6.8 | 16 | – | – | – | – | –
